In ChEMBL document CHEMBL1135512 (J Med Chem, 2002):

How the values were obtained:
[1] = Cytotoxicity against Chinese hamster ovary cells; assay type: cell-based, Cricetulus griseus
Method in brief: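 Cells were then exposed to graded drug concentrations for 48 h at 37 °C, 5% CO2. MTT (1 mg/mL in PBS) was added for 3 h, and formazan was dissolved in DMSO and read at 570/630 nm. IC50 came from nonlinear regression versus drug-free wells.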

Plasmodium falciparum [2] = experiment: Percent reversal against Plasmodium falciparum W2 at 1 uM DEEA; assay type: functional
[3] = Dissociation constant (pKa); assay type: physicochemical
[4] = Partition coefficient (logP); assay type: physicochemical; settings: octanol/water
Plasmodium falciparum [5] = experiment: In vitro inhibitory activity against multidrug-resistant Plasmodium falciparum W2 Indochina; assay type: functional, organism-based
Method in brief: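 Clone W2 (Indochina), sorbitol-synchronized, was grown in RPMI 1640 with 10% human serum, 25 mM HEPES and 25 mM NaHCO3, at final parasitemia 0.5% and hematocrit 1.5%. The drug was present for 48 h at 37 °C under 10% O2/6% CO2/84% N2. Growth was read as 3H-hypoxanthine uptake (1 μCi/well). IC50 came from nonlinear regression of log-dose/response as the geometric mean with 95% CI.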

[6] = In vitro hemolytic concentration on uninfected erythrocytes.; assay type: functional, Homo sapiens
Method in brief: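 Washed A+ human erythrocytes were held at 1.5% hematocrit in RPMI 1640 with 10% human serum, 25 mM HEPES and 25 mM NaHCO3. Drug (2 mM to 1 μM final, triplicate) was added for 42 h at 37 °C under 10% O2/6% CO2. Released hemoglobin in supernatant was measured with TMB/H2O2 at 455 nm. HC50 is relative to 5% saponin lysis, by nonlinear regression.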

[7] = Partition coefficient (logD7.0); assay type: physicochemical; settings: octanol/water
Plasmodium falciparum [8] = experiment: Accumulation coefficient of chloroquine at 1 uM-10 uM of DEEA against Plasmodium falciparum W2; Range is from 50-66; assay type: functional
Method in brief: (§1)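 W2 infected erythrocytes were suspended in RPMI 1640 with 25 mM HEPES and 25 mM NaHCO3 (2% parasitemia, 2% hematocrit). They were mixed over silicone oil with buffer holding [3H]CQ (26 Ci/mmol) plus DEEA at 1 or 10 μM. Incubation was 1 h at 37 °C under 10% O2/6% CO2/84% N2, followed by 1 min centrifugation. Ratio = parasite [3H]CQ (infected minus uninfected cells) / same-volume buffer.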

Plasmodium falciparum [9] = experiment: Concentration required to reduce chloroquine IC50 by 50%; assay type: functional, organism-based
Method in brief: (§2)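 Synergy isotopic microtest on sorbitol-synchronized W2 (Indochina) and 3D7 in RPMI 1640 with 10% human serum, HEPES/NaHCO3, parasitemia 0.5%, hematocrit 1.5%. CQ was combined with subinhibitory fixed DEEA concentrations, and 3H-hypoxanthine was added for 48 h at 37 °C under 10% O2/6% CO2/84% N2. Reversal IC50 is the DEEA concentration halving CQ IC50, found by nonlinear regression of log-dose/IC50.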

Plasmodium falciparum [10] = experiment: Accumulation coefficient of chloroquine at 1 uM-10 uM of DEEA against Plasmodium falciparum W2; assay type: functional; method in brief: as §1
Plasmodium falciparum [11] = experiment: Accumulation coefficient of chloroquine at 1 uM-10 uM of DEEA against Plasmodium falciparum W2; Range is from 14-56; assay type: functional; method in brief: as §1
Plasmodium falciparum [12] = experiment: Concentration required to reduce chloroquine IC50 by 50%; Antagonist; assay type: functional, organism-based; method in brief: as §2
Plasmodium falciparum [13] = experiment: Accumulation coefficient of chloroquine at 1 uM-10 uM of DEEA against Plasmodium falciparum W2; Range is from 23-30; assay type: functional
Plasmodium falciparum [14] = experiment: Accumulation coefficient of chloroquine at 1 uM-10 uM of DEEA against Plasmodium falciparum W2;Range is from 30-32; assay type: functional; method in brief: as §1
Plasmodium falciparum [15] = experiment: Accumulation coefficient of chloroquine at 1 uM-10 uM of DEEA against Plasmodium falciparum W2; Range is from 61-242; assay type: functional; method in brief: as §1
Plasmodium falciparum [16] = experiment: Accumulation coefficient of chloroquine at 1 uM-10 uM of DEEA against Plasmodium falciparum W2; Range is from 37-42; assay type: functional; method in brief: as §1
[17] = pKa of the compound; assay type: physicochemical
Plasmodium falciparum [18] = experiment: Accumulation coefficient of chloroquine at 1 uM-10 uM of DEEA against Plasmodium falciparum W2; Range is from 50-159; assay type: functional; method in brief: as §1
Plasmodium falciparum [19] = experiment: Percent reversal against Plasmodium falciparum W2 at 1 uM DEEA
Plasmodium falciparum [20] = experiment: Accumulation coefficient of chloroquine at 1 uM-10 uM of DEEA against Plasmodium falciparum W2; Range is from 22-29; assay type: functional; method in brief: as §1
Plasmodium falciparum [21] = experiment: Accumulation coefficient of chloroquine at 1 uM-10 uM of DEEA against Plasmodium falciparum W2;Range is from 30-23; assay type: functional; method in brief: as §1
Plasmodium falciparum [22] = experiment: Accumulation coefficient of chloroquine at 1 uM-10 um of DEEA against Plasmodium falciparum W2;Range is from 112-298; assay type: functional; method in brief: as §1
Plasmodium falciparum [23] = experiment: Accumulation coefficient of chloroquine at 1 uM-10 uM of DEEA against Plasmodium falciparum W2;Range is from 16-25; assay type: functional; method in brief: as §1
Plasmodium falciparum [24] = experiment: Accumulation coefficient of chloroquine at 1 uM-10 uM of DEEA against Plasmodium falciparum 3D7; assay type: functional
Plasmodium falciparum [25] = experiment: Accumulation coefficient of chloroquine at 1 uM-10 uMof DEEA against Plasmodium falciparum W2; assay type: functional; method in brief: as §1

Row | SMILES | Cytotoxicity [1] [µM] | Reversal (Plasmodium falciparum [2]) [%] | pKa [3] | logP ([4]; read-out: logP) | IC50 (Plasmodium falciparum [5]; Plasmodium falciparum) [µM] | HC50 [6] [µM] | logD ([7]; pH 7, read-out: logD) | IC50 (Plasmodium falciparum [9]; Plasmodium falciparum) [µM] | Accumulation coefficient (Plasmodium falciparum [10]) | further results
1 | CN(C)CC1C2c3ccccc3C(c3ccccc32)C1COC(=O)N(C)C (stereo not drawn) | 758 | 25 | 8.99 | 2.99 | 21 | 1563 | 1 | 1.6 |  | Accumulation coefficient (Plasmodium falciparum [8]): 66
2 | CN(C)C1CC2c3ccccc3C1c1ccccc12 (stereo not drawn) | > 2000 | 60 | 8.67 | 3.67 | 9.3 | >2000 | 2 | 0.8 | 219 | 
3 | O=C(NCc1ccccc1)C1=CC2c3ccccc3C1c1ccccc12 | > 2000 | 0 |  | 4.41 | 50 | >2000 | 4.41 | 23 | 46 | 
4 | O=C(NCCCCCCCCCCNC(=O)C1=CC2c3ccccc3C1c1ccccc12)C1=CC2c3ccccc3C1c1ccccc12 | > 2000 | 0 | -1.14 |  | 8 | >2000 |  |  | 34 | logP [4]: 9.16; logD [7]: 9.16
5 | CN(C)CC1C2c3ccccc3C(c3ccccc32)C1CO (stereo not drawn) | > 2000 | 66 | 8.86 | 2.82 | 36 | >2000 | 0.96 | 0.6 |  | Accumulation coefficient (Plasmodium falciparum [11]): 56
6 | CC1C2c3ccccc3C(c3ccccc32)C1C(=O)Nc1cccnc1 (stereo not drawn) | 93 | 0 | 4.14 | 3.85 | 164 | >2000 | 3.85 |  | 10 | 
7 | CNCC1CC2c3ccccc3C1c1ccccc12 (stereo not drawn) | 515 | 80 | 10.2 | 3.66 | 8 | 1090 | 0.63 | 0.3 | 210 | 
8 | COC(=O)C1C2c3ccccc3C(c3ccccc32)C1C(=O)N(C)C (stereo not drawn) | > 2000 | 0 | -1.65 | 2.47 | 32 | >2000 | 2.47 |  |  | IC50 (Plasmodium falciparum [12]): Antagonist; Accumulation coefficient (Plasmodium falciparum [13]): 30
9 | COc1ccc(CCN(C)CCCC(C#N)(c2ccc(OC)c(OC)c2)C(C)C)cc1OC (stereo not drawn) |  | 57 | 8.29 |  | 13.4 | 861 |  | 0.8 | 97 | 
10 | CN(C)C(=O)C1C2c3ccccc3C(c3ccccc32)C1C(=O)N(C)C (stereo in doubt; 17) | 1558 | 3 | -1.34 | 1.7 |  | >2000 | 1.7 | 9 |  | IC50 (Plasmodium falciparum [5]): 12.4 µM; Accumulation coefficient (Plasmodium falciparum [14]): 32
11 | CN(C)CC1=C(CN(C)C)C2c3ccccc3C1c1ccccc12 | 920 | 55 | 8.66 | 3.34 | 2.5 | >2000 | 1.26 | 0.8 |  | Accumulation coefficient (Plasmodium falciparum [15]): 242
12 | CC(CN1c2ccccc2Sc2ccccc21)N(C)C (stereo not drawn) [PROMETHAZINE] | 702 | 67 | 8.89 | 3.86 | 20 | 618 | 1.96 | 0.4 |  | Accumulation coefficient (Plasmodium falciparum [16]): 42
13 | NCC1C2c3ccccc3C(c3ccccc32)C1CN (stereo not drawn) | 465 | 7 |  |  | 8 | >2000 |  | 12.5 |  | logP [4]: 1.89; pKa [17]: 10.1; logD ([7]; pH 7): -3.27; Accumulation coefficient (Plasmodium falciparum [18]): 159
14 | CN(C)CC1C2c3ccccc3C(c3ccccc32)C1CN(C)C (stereo in doubt; 5) | 1035 |  | 9.19 | 3.41 | 2 | >2000 | 0 | 0.25 |  | Reversal (Plasmodium falciparum [19]): 80%
15 | NC(=O)C1C2c3ccccc3C(c3ccccc32)C1C(N)=O (stereo not drawn) | > 2000 | 0 | -0.96 | 0.86 | 44 | >2000 | 0.86 | 50 |  | Accumulation coefficient (Plasmodium falciparum [20]): 29
16 | CN(C)C(=O)C1=C(C(=O)N(C)C)C2c3ccccc3C1c1ccccc12 | > 2000 | 0 |  | 2.15 | 36.5 | >2000 | 2.15 | > 50 |  | Accumulation coefficient (Plasmodium falciparum [21]): 30
17 | CC1C2c3ccccc3C(c3ccccc32)C1C[N+](C)(C)C.[I-] (stereo not drawn) | > 2000 | 37 |  | 1.32 | 16 | >2000 | 1.32 | 3.5 | 192 | 
18 | CC1C2c3ccccc3C(c3ccccc32)C1CN(C)C (stereo not drawn) | 711 | 60 | 8.99 | 4.24 | 30 | 1402 | 2.25 | 0.4 | 62 | 
19 | CNC1(C)C2CCC(C2)C1(C)C (stereo not drawn) [MECAMYLAMINE] |  | 15 | 11 |  | 91.4 |  | -0.4 | 6 | 45 | logP [4]: 2.13
20 | CN(C)CC1=CC2c3ccccc3C1c1ccccc12 | 1427 | 65 | 8.04 | 3.68 | 4 | 1630 | 2.61 | 0.5 | 53 | 
21 | CN(C)C(=O)C1C2c3ccccc3C(c3ccccc32)C1C(=O)N(C)C (stereo in doubt; 4) | > 2000 | 0 |  |  |  |  |  |  |  | IC50 (Plasmodium falciparum [5]): 35.5 µM
22 | CN(C)CC1C2c3ccccc3C(c3ccccc32)C1CN(C)C (stereo in doubt; 19) | > 2000 | 80 |  |  |  |  |  |  |  | Accumulation coefficient (Plasmodium falciparum [22]): 298; IC50 (Plasmodium falciparum [5]): 4 µM; IC50 (Plasmodium falciparum [9]): 0.4 µM
23 | c1ccc2c(c1)C1c3ccccc3C2C2CNCC12 (stereo not drawn) | 1110 | 80 | 10.2 | 2.98 | 10 | >2000 | 0 | 0.2 | 322 | 
24 | CN(C)C=NC(=O)C1C2c3ccccc3C(c3ccccc32)C1C(=O)N=CN(C)C (stereo not drawn) | 820 | 0 |  | 1.6 | 33 | >2000 | 1.6 | 30 |  | Accumulation coefficient (Plasmodium falciparum [23]): 25
25 | CCN(CC)CCCC(C)Nc1ccnc2cc(Cl)ccc12 (stereo not drawn) [CHLOROQUINE] |  | 0 |  |  | 0.9 |  |  |  |  | Accumulation coefficient (Plasmodium falciparum [24]): 191; Accumulation coefficient (Plasmodium falciparum [25]): 18
